Consider 8 compounds from ChEMBL document CHEMBL3745713, “Bromotyrosine-derived metabolites from an Indonesian marine sponge in the family Aplysinellidae (Order Verongiida)” (Bioorg Med Chem Lett, 2016).

Data set [1] is described as follows: Cytotoxicity against human A2780S cells assessed as cell growth at 20 uM measured at 72 hrs by CyQuant proliferation assay relative to control. The note with it: A2780, 72 h, read-out: Activity. In kind it is functional.
Data set [2] can be described thus: Cytotoxicity against mouse NIH/3T3 cells assessed as cell growth at 20 uM measured at 72 hrs by CyQuant proliferation assay relative to control. To be noted: nih3t3, 72 h. In kind it is cell-based.
Data set [3] in a line: Cytotoxicity against human A2780S/CP5 cells assessed as cell growth at 20 uM measured at 72 hrs by CyQuant proliferation assay relative to control. Type of data set: functional. The note with it: A2780S/CP5, 72 h, read-out: Activity.
The nature of data set [4]: Cytotoxicity against human U251MG cells assessed as cell growth at 20 uM measured at 72 hrs by CyQuant proliferation assay relative to control. Type of data set: functional. To be noted: U-251, 72 h, read-out: Activity.
For data set [5], the system named is A549. The data set can be described thus: Cytotoxicity against human A549 cells assessed as cell growth at 20 uM measured at 72 hrs by CyQuant proliferation assay relative to control. In kind it is functional. The note with it: A549, 72 h, read-out: Activity.
For data set [6], the system named is MCF7. The data set can be described thus: Cytotoxicity against human MCF7 cells assessed as cell growth at 20 uM measured at 72 hrs by CyQuant proliferation assay relative to control. Type of data set: functional. To be noted: MCF7, 72 h, read-out: Activity.
The nature of data set [7]: Cytotoxicity against human U251MG cells assessed as cell growth at 50 uM measured at 72 hrs by CyQuant proliferation assay relative to control. Type of data set: functional. To be noted: U-251, 72 h, read-out: Activity. In outline:
(§1)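 Single-concentration screen at 50 and 5 μM across the cancer lines and normal mouse NIH3T3 fibroblasts. Cell growth was read by CyQuant proliferation assay at 72 h. Values are expressed relative to DMSO-treated control. Done in triplicate, one experiment (n=1).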

Data set [8] deals with MCF7. The data set can be described thus: Cytotoxicity against human MCF7 cells assessed as cell growth at 50 uM measured at 72 hrs by CyQuant proliferation assay relative to control. Type of data set: functional. To be noted: MCF7, 72 h, read-out: Activity. The method in brief:
as §1

A short description of data set [9]: Cytotoxicity against mouse NIH/3T3 cells assessed as cell growth at 5 uM measured at 72 hrs by CyQuant proliferation assay relative to control. The note with it: read-out: Activity. In kind it is cell-based, NIH3T3. The method in brief:
as §1

The nature of data set [10]: Cytotoxicity against human A2780S cells assessed as cell growth at 50 uM measured at 72 hrs by CyQuant proliferation assay relative to control. To be noted: A2780, 72 h, read-out: Activity. In kind it is functional. The method in brief:
as §1

Data set [11] can be described thus: Cytotoxicity against human A2780S/CP5 cells assessed as cell growth at 50 uM measured at 72 hrs by CyQuant proliferation assay relative to control. Type of data set: functional. The note with it: A2780S/CP5, 72 h, read-out: Activity. In outline:
as §1

The test system of data set [12] is A549. Briefly: Cytotoxicity against human A549 cells assessed as cell growth at 50 uM measured at 72 hrs by CyQuant proliferation assay relative to control. Type of data set: functional. To be noted: A549, 72 h, read-out: Activity. In outline: as §1
A short description of data set [13]: Cytotoxicity against human U251MG cells assessed as cell growth at 5 uM measured at 72 hrs by CyQuant proliferation assay relative to control. In kind it is functional. To be noted: U-251, 72 h, read-out: Activity. The method in brief:
as §1

A short description of data set [14]: Cytotoxicity against mouse NIH/3T3 cells assessed as cell growth at 50 uM measured at 72 hrs by CyQuant proliferation assay relative to control. In kind it is cell-based, NIH3T3. The note with it: read-out: Activity. In outline: as §1
Data set [15] deals with A549. The data set can be described thus: Cytotoxicity against human A549 cells assessed as cell growth at 5 uM measured at 72 hrs by CyQuant proliferation assay relative to control. To be noted: A549, 72 h, read-out: Activity. In kind it is functional. In outline:
as §1

Data set [16] concerns MCF7. Briefly: Cytotoxicity against human MCF7 cells assessed as cell growth at 5 uM measured at 72 hrs by CyQuant proliferation assay relative to control. Type of data set: functional. To be noted: MCF7, 72 h, read-out: Activity. The method in brief: as §1
A short description of data set [17]: Cytotoxicity against human A2780S cells assessed as cell growth at 5 uM measured at 72 hrs by CyQuant proliferation assay relative to control. The note with it: A2780, 72 h, read-out: Activity. Type of data set: functional. In outline: as §1
Data set [18] concerns the target Beta-secretase 1 (Homo sapiens) (UniProt P56817). The data set can be described thus: Inhibition of BACE1 (unknown origin) using BACE ED as substrate at 41.7 uM by EFC assay.
Data set [19] in a line: Cytotoxicity against human A2780S/CP5 cells assessed as cell growth at 5 uM measured at 72 hrs by CyQuant proliferation assay relative to control. In kind it is functional. To be noted: A2780S/CP5, 72 h, read-out: Activity. The method in brief:
as §1

Data set [20] addresses Beta-secretase 1 (Homo sapiens) (UniProt P56817). Briefly: Inhibition of BACE1 (unknown origin) using BACE ED as substrate at 39.6 uM by EFC assay.
Data set [21] concerns MCF7. Briefly: Cytotoxicity against human MCF7 cells assessed as cell growth at 25 uM measured at 72 hrs by CyQuant proliferation assay relative to control. Type of data set: functional. The note with it: MCF7, 72 h, read-out: Activity.
A short description of data set [22]: Cytotoxicity against mouse NIH/3T3 cells assessed as cell growth at 25 uM measured at 72 hrs by CyQuant proliferation assay relative to control. In kind it is cell-based, NIH3T3. To be noted: read-out: Activity.
The nature of data set [23]: Cytotoxicity against human U251MG cells assessed as cell growth at 25 uM measured at 72 hrs by CyQuant proliferation assay relative to control. In kind it is functional. The note with it: U-251, 72 h, read-out: Activity.
Data set [24] in a line: Cytotoxicity against human A2780S cells assessed as cell growth at 25 uM measured at 72 hrs by CyQuant proliferation assay relative to control. In kind it is functional. To be noted: A2780, 72 h, read-out: Activity.
A short description of data set [25]: Cytotoxicity against human A2780S/CP5 cells assessed as cell growth at 25 uM measured at 72 hrs by CyQuant proliferation assay relative to control. In kind it is functional. The note with it: A2780S/CP5, 72 h, read-out: Activity.
In data set [26] the test system is A549. The data set can be described thus: Cytotoxicity against human A549 cells assessed as cell growth at 25 uM measured at 72 hrs by CyQuant proliferation assay relative to control. To be noted: A549, 72 h, read-out: Activity. Type of data set: functional.
The target in data set [27] is Beta-secretase 1 (Homo sapiens) (UniProt P56817). The data set can be described thus: Inhibition of BACE1 (unknown origin) using BACE ED as substrate at 31.8 uM by EFC assay.
Sequence of Beta-secretase 1 (Homo sapiens) (P56817 whole entry): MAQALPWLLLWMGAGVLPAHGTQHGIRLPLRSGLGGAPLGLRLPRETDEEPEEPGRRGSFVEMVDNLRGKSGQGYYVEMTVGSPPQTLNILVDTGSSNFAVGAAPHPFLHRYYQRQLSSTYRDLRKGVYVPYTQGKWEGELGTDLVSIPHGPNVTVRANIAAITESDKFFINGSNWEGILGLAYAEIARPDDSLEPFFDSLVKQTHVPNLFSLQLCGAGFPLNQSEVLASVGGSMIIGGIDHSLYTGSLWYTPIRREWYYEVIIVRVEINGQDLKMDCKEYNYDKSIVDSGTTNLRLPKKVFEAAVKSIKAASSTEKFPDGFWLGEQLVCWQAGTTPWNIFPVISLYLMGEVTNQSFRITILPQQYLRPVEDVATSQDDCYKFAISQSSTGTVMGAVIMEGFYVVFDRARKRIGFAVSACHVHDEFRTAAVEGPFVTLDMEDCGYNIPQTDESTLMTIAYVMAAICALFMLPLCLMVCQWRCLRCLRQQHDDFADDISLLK
For data set [28] the target is unchanged. The data set can be described thus: Inhibition of BACE1 (unknown origin) using BACE ED as substrate at 31.4 uM by EFC assay.
Data set [29] has the same target. Briefly: Inhibition of BACE1 (unknown origin) using BACE ED as substrate at 41.9 uM by EFC assay.
Data set [30] has the same target. The data set can be described thus: Inhibition of BACE1 (unknown origin) using BACE ED as substrate at 30.6 uM by EFC assay.

Structures are written as SMILES.

As for `COc1cc([C@@H]2c3cc4c(cc3[C@@H](O[C@@H]3O[C@@H]5CO[C@@H](C)O[C@H]5[C@H](O)[C@H]3O)[C@H]3COC(=O)[C@H]23)OCO4)cc(OC)c1O` [ETOPOSIDE], the growth at 20 µM worked out at 35% in [1]; 33% in data set [3]; 21% in data set [4]; 49% in [5]; 46% in [6]. For the same compound, the Activity in [2] is 46%.

What is called inhibition is how much of the control response was suppressed. Regarding `COC1=C(Br)[C@@H](O)[C@]2(C=C1Br)CC(C(=O)NCCCOc1c(Br)cc(CCN)cc1Br)=NO2` [ARAPLYSILLIN 1], the growth at 50 µM came to 30% in data set [7]; 71% in [8]; 14% in data set [10]; 22% in [11]; 17% in data set [12]. Further, the viability at 72 h, 5 µM in data set [9] was 38%. The growth at 5 µM in [13] is 32%; in [15], 16%; in data set [16], 36%; in data set [17], 8%; in [19], 11%. In addition, the viability at 72 h, 50 µM in data set [14] is 7%. For the same compound, the inhibition in data set [18] was found to be 27%.

Turning to `COC1=C(Br)[C@@H](O)[C@]2(C=C1Br)CC(C(=O)NCCCOc1c(Br)cc(CCNC(=N)N)cc1Br)=NO2`, the growth at 50 µM was found to be 32% in [7]; 24% in data set [8]; 12% in data set [10]; 8% in [11]; 48% in [12]. Further, the viability at 72 h, 5 µM in [9] stood at 100%. In addition, the growth at 5 µM in data set [13] amounted to 94%; in data set [15], 85%; in data set [16] it was 98%; in data set [17], 78%; in [19], 45%. The viability at 72 h, 50 µM in [14] was 25%. Further, in [20], the inhibition was determined as 40%.

As for `O=C(CCCCCCC(=O)Nc1ccccc1)NO` [VORINOSTAT], the growth at 25 µM in [21] stood at 52%; in data set [23], 20%; in data set [24] it was 23%; in data set [25] it was 18%; in data set [26], 51%. In addition, the viability at 72 h, 25 µM in data set [22] was 46%.

As for `COC1=C(Br)[C@@H](O)[C@]2(C=C1Br)CC(C(=O)NCCCOc1c(Br)cc(CCNC(=O)CCCCCCCCCCCC(C)C)cc1Br)=NO2`, the growth at 50 µM in [7] was determined as 80%; in data set [8], 64%; in [10], 18%; in [11], 48%; in data set [12], 85%. In addition, the viability at 72 h, 5 µM in [9] was determined as 88%. For the same compound, the inhibition in data set [27] was 57%. Moreover, the growth at 5 µM in data set [13] stood at 98%; in data set [15], 88%; in data set [16], 103%; in data set [17], 77%; in [19] it was 68%. In addition, the viability at 72 h, 50 µM in [14] came out at 95%.

For the compound `CCCCCCC(C)CCCCCCCC(=O)NCCc1cc(Br)c(OCCCNC(=O)C2=NO[C@@]3(C=C(Br)C(OC)=C(Br)[C@H]3O)C2)c(Br)c1` (stereo not given in full), the growth at 50 µM was determined as 97% in [7]; 101% in data set [8]; 87% in data set [10]; 79% in data set [11]; 105% in data set [12]. The viability at 72 h, 5 µM in data set [9] was determined as 94%. In addition, the growth at 5 µM in data set [13] was determined as 99%; in data set [15], 89%; in data set [16], 104%; in [17], 85%; in data set [19], 109%. For the same compound, the viability at 72 h, 50 µM in data set [14] was 95%. Besides, the inhibition in data set [28] came to 70%.

Turning to `COC1=C(Br)[C@@H](O)[C@]2(C=C1Br)CC(C(=O)NCCCOc1c(Br)cc(C(=O)O)cc1Br)=NO2`, the growth at 50 µM was 39% in [7]; 60% in [8]; 21% in data set [10]; 25% in [11]; 68% in [12]. In addition, in data set [9], the viability at 72 h, 5 µM was 94%. This compound yielded an inhibition in data set [29] of 35%. Besides, the growth at 5 µM in [13] is 101%; in [15], 81%; in data set [16], 86%; in data set [17] it was 37%; in data set [19], 33%. Further, the viability at 72 h, 50 µM in data set [14] came out at 29%.

On to `CCCCC(C)CCC/C=C\CCCCCCC(=O)NCCc1cc(Br)c(OCCCNC(=O)C2=NO[C@@]3(C=C(Br)C(OC)=C(Br)[C@H]3O)C2)c(Br)c1` (stereo not given in full), for which the growth at 50 µM was 90% in data set [7]; 104% in [8]; 76% in [10]; 66% in data set [11]; 104% in data set [12]. For the same compound, the viability at 72 h, 5 µM in data set [9] is 100%. In data set [30], the inhibition came to 60%. Further, the growth at 5 µM was found to be 98% in [13]; 98% in [15]; 105% in data set [16]; 82% in data set [17]; 105% in data set [19]. Moreover, the viability at 72 h, 50 µM in [14] worked out at 98%.
